Among the data in PubChem BioAssay AID488936 (Broad Institute, 2010) are AC50 and activity change, negative = inhibition values, retold here.

As a reminder, the AC50 is the concentration giving half of the maximal activity seen.

Calls of active or inactive are those of the source.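 Rule for the calls: active = compounds lowering caspase luminescence whose fitted AC50 is at most ten times their top valid dose; inconclusive = flat partial inhibition or a poor quality curve fit; inactive = the rest.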

Experiment [1] concerns INS-1E cytokine-induced caspase-3/7 luminescence, 48 h. The experiment can be described thus: suppressors of cytokine-driven caspase-3/7 activity, dose response, orthogonal assay for beta-cell apoptosis inhibitor project, INS-1E rat cells, dry powder, set 2 (AID 488936). The gist of the method:
(§1)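 Assay system: rat INS-1E insulinoma cells; Reagent: IFN-gamma, TNF-alpha and IL-1β cytokine cocktail; Control set: SAHA positive control; Measure: IC50 of caspase-3/7 activity from concentration-response curve; Detection: Luciferase-based luminescence, Caspase-Glo 3/7 reagent; Times: 48 h cytokine and compound exposure, 1 h detection.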

Test in experiment [2]: as above
The conditions noted are these: INS-1E cytokine-induced caspase-3/7 luminescence, 48 h. The gist of the method:
as §1

Turning to `COc1ccc(S(=O)(=O)N(C)C[C@@H]2Oc3c(NC(=O)Nc4cccc5ccccc45)cccc3C(=O)N([C@H](C)CO)C[C@H]2C)cc1`, in experiment [1], the AC50 is > 23.5 µM (inactive).

For the compound `COc1ccc(S(=O)(=O)N(C)C[C@@H]2Oc3c(NC(=O)Nc4ccccc4)cccc3C(=O)N([C@@H](C)CO)C[C@H]2C)cc1`, the AC50 in experiment [1] is > 26 µM (inactive).

With `C[C@@H]1CN([C@@H](C)CO)C(=O)c2cccc(NC(=O)Nc3cccc4ccccc34)c2O[C@H]1CN(C)S(=O)(=O)c1ccc2c(n1)N(C)CCO2`, the AC50 in experiment [1] is > 26 µM (inactive).

`COc1ccc(S(=O)(=O)N(C)C[C@@H]2Oc3c(NS(=O)(=O)c4ccc(Cl)cc4)cccc3C(=O)N([C@@H](C)CO)C[C@H]2C)cc1`: the activity change, negative = inhibition in experiment [2] (at 26 µM (top of the series)) was -4.43% (inactive).

As for `C[C@@H]1CN([C@@H](C)CO)C(=O)c2cccc(NC(=O)Nc3ccccc3)c2O[C@H]1CN(C)S(=O)(=O)c1ccc(F)cc1`, the activity change, negative = inhibition in experiment [2] (at 26 µM (top of the series)) was -13.5% (inactive).

For `CNC[C@@H]1Oc2c(NC(=O)Nc3cccc4ccccc34)cccc2C(=O)N([C@@H](C)CO)C[C@H]1C`, in experiment [2] (at 26 µM (top of the series)), the activity change, negative = inhibition was -6.33% (inactive).

Take `C[C@@H]1CN([C@@H](C)CO)C(=O)c2cccc(NC(=O)Nc3cccc4ccccc34)c2O[C@H]1CN(C)S(=O)(=O)c1cccc(F)c1`: the activity change, negative = inhibition in experiment [2] (at 26 µM (top of the series)) was 6.97% (inactive).

For the compound `C[C@@H]1CN([C@@H](C)CO)C(=O)c2cccc(NC(=O)Nc3cccc4ccccc34)c2O[C@H]1CN(C)C(=O)Nc1ccc2c(c1)OCO2`, the activity change, negative = inhibition in experiment [2] (at 26 µM (top of the series)) was 32.4% (inactive).

With `Cc1ccc(S(=O)(=O)N(C)C[C@@H]2Oc3c(NC(=O)Nc4ccccc4)cccc3C(=O)N([C@H](C)CO)C[C@H]2C)cc1`, the activity change, negative = inhibition in experiment [2] (at 26 µM (top of the series)) is -10.7% (inactive).

Take `C[C@@H]1CN([C@@H](C)CO)C(=O)c2cccc(NC(=O)Nc3cccc4ccccc34)c2O[C@H]1CN(C)S(=O)(=O)c1ccc2c(c1)OCO2`: in experiment [2] (at 26 µM (top of the series)), the activity change, negative = inhibition was -4.01% (inactive).

As to `COc1ccc(S(=O)(=O)N(C)C[C@@H]2Oc3c(NC(=O)Nc4ccc5c(c4)OCO5)cccc3C(=O)N([C@@H](C)CO)C[C@H]2C)cc1`, the activity change, negative = inhibition in experiment [2] (at 26 µM (top of the series)) is -4.99% (inactive).

Regarding `COc1ccc(S(=O)(=O)N(C)C[C@@H]2Oc3c(NC(=O)Nc4cccc5ccccc45)cccc3C(=O)N([C@@H](C)CO)C[C@H]2C)cc1F`, the activity change, negative = inhibition in experiment [2] (at 26 µM (top of the series)) was 5.84% (inactive).

In the case of `C[C@@H]1CN([C@@H](C)CO)C(=O)c2cccc(NC(=O)Nc3cccc4ccccc34)c2O[C@H]1CN(C)S(=O)(=O)c1ccc2c(c1)OCCCO2`, the activity change, negative = inhibition in experiment [2] (at 26 µM (top of the series)) is 0.778% (inactive).

As for `C[C@@H]1CN([C@@H](C)CO)C(=O)c2cccc(NC(=O)Nc3cccc4ccccc34)c2O[C@H]1CN(C)S(C)(=O)=O`, the activity change, negative = inhibition in experiment [2] (at 26 µM (top of the series)) is -7.6% (inactive).

Consider `COc1ccc(S(=O)(=O)N(C)C[C@@H]2Oc3c(NC(=O)Nc4cccc5ccccc45)cccc3C(=O)N([C@@H](C)CO)C[C@H]2C)cc1C`, for which the activity change, negative = inhibition in experiment [2] (at 12 µM (top of the series)) was -20.2% (inactive).

As for `C[C@@H]1CN([C@@H](C)CO)C(=O)c2cccc(NC(=O)Nc3cccc4ccccc34)c2O[C@H]1CN(C)S(=O)(=O)c1ccccc1F`, the activity change, negative = inhibition in experiment [2] (at 26 µM (top of the series)) was 21.8% (inactive).

As to `COc1ccc(S(=O)(=O)N(C)C[C@@H]2Oc3c(NC(=O)NC(C)C)cccc3C(=O)N([C@@H](C)CO)C[C@H]2C)cc1`, the activity change, negative = inhibition in experiment [2] (at 26 µM (top of the series)) was -8.08% (inactive).

For the compound `C[C@@H]1CN([C@@H](C)CO)C(=O)c2cccc(NC(=O)Nc3cccc4ccccc34)c2O[C@H]1CN(C)S(=O)(=O)c1ccccc1`, in experiment [2] (at 26 µM (top of the series)), the activity change, negative = inhibition was 6.84% (inactive).

On to `C[C@@H]1CN([C@@H](C)CO)C(=O)c2cccc(NC(=O)Nc3ccc(F)cc3)c2O[C@H]1CN(C)S(=O)(=O)c1ccc(F)cc1`, for which the activity change, negative = inhibition in experiment [2] (at 26 µM (top of the series)) is -8.56% (inactive).

As to `COc1ccc(S(=O)(=O)N(C)C[C@@H]2Oc3c(NS(=O)(=O)c4ccccc4)cccc3C(=O)N([C@@H](C)CO)C[C@H]2C)cc1`, the activity change, negative = inhibition in experiment [2] (at 26 µM (top of the series)) was -6.46% (inactive).

With `COc1cccc(S(=O)(=O)N(C)C[C@@H]2Oc3c(NC(=O)Nc4cccc5ccccc45)cccc3C(=O)N([C@@H](C)CO)C[C@H]2C)c1`, in experiment [2] (at 26 µM (top of the series)), the activity change, negative = inhibition was 14.2% (inactive).

For `C[C@@H]1CN([C@@H](C)CO)C(=O)c2cccc(NC(=O)Nc3cccc4ccccc34)c2O[C@H]1CN(C)S(=O)(=O)c1ccc2ncsc2c1`, in experiment [2] (at 26 µM (top of the series)), the activity change, negative = inhibition is -18.8% (inactive).

Take `COc1ccc(S(=O)(=O)N(C)C[C@@H]2Oc3c(NS(=O)(=O)c4ccc(C)cc4)cccc3C(=O)N([C@@H](C)CO)C[C@H]2C)cc1`: the activity change, negative = inhibition in experiment [2] (at 23.5 µM (top of the series)) was -2.16% (inactive).

Regarding `COc1ccc(S(=O)(=O)N(C)C[C@@H]2Oc3ccc(NC(=O)Nc4cccc5ccccc45)cc3C(=O)N([C@@H](C)CO)C[C@H]2C)cc1`, the activity change, negative = inhibition in experiment [2] (at 26 µM (top of the series)) is 5.17% (inactive).

Take `Cc1ccc(S(=O)(=O)N(C)C[C@H]2Oc3c(NC(=O)Nc4cccc5ccccc45)cccc3C(=O)N([C@@H](C)CO)C[C@@H]2C)cc1`: the activity change, negative = inhibition in experiment [2] (at 26 µM (top of the series)) is 29.7% (inactive).

`C[C@@H]1CN([C@@H](C)CO)C(=O)c2cccc(NS(=O)(=O)c3ccccc3)c2O[C@H]1CN(C)Cc1ccc(C(F)(F)F)cc1`: the activity change, negative = inhibition in experiment [2] (at 26 µM (top of the series)) was 7.22% (inactive).

Consider `COc1ccc(S(=O)(=O)N(C)C[C@H]2Oc3c(NC(=O)Nc4cccc5ccccc45)cccc3C(=O)N([C@@H](C)CO)C[C@@H]2C)cc1`, for which the activity change, negative = inhibition in experiment [2] (at 26 µM (top of the series)) is -9.65% (inactive).

Regarding `COc1ccccc1S(=O)(=O)N(C)C[C@@H]1Oc2c(NC(=O)Nc3cccc4ccccc34)cccc2C(=O)N([C@@H](C)CO)C[C@H]1C`, in experiment [2] (at 26 µM (top of the series)), the activity change, negative = inhibition is -13% (inactive).

Turning to `COc1ccc(NC(=O)Nc2cccc3c2O[C@@H](CN(C)S(=O)(=O)c2ccc(OC)cc2)[C@H](C)CN([C@@H](C)CO)C3=O)cc1`, the activity change, negative = inhibition in experiment [2] (at 26 µM (top of the series)) was -9.51% (inactive).

Take `C[C@@H]1CN([C@H](C)CO)C(=O)c2cccc(NC(=O)Nc3ccccc3)c2O[C@H]1CN(C)S(=O)(=O)c1ccc(F)cc1`: the activity change, negative = inhibition in experiment [2] (at 26 µM (top of the series)) is -4.27% (inactive).

For `C[C@@H]1CN([C@@H](C)CO)C(=O)c2cccc(NC(=O)Nc3cccc(Cl)c3Cl)c2O[C@H]1CN(C)S(=O)(=O)c1ccc2c(c1)OCCO2`, the AC50 in experiment [1] is > 26 µM (inactive).

As for `C[C@@H]1CN([C@@H](C)CO)C(=O)c2cccc(NC(=O)Nc3cccc4ccccc34)c2O[C@H]1CN(C)C(=O)NC1CCCCC1`, the activity change, negative = inhibition in experiment [2] (at 26 µM (top of the series)) is 27.4% (inactive).

As for `N#Cc1ccc2cc(Br)c(C(F)(F)P(=O)(O)O)cc2c1`, the activity change, negative = inhibition in experiment [2] (at 26 µM (top of the series)) is -14.1% (inactive).

With `C[C@@H]1CN([C@H](C)CO)C(=O)c2cccc(NC(=O)Nc3ccccc3)c2O[C@H]1CN(C)S(=O)(=O)c1ccc(Cl)cc1`, in experiment [2] (at 26 µM (top of the series)), the activity change, negative = inhibition is -6.09% (inactive).
